≈ marks a conversion by molar mass, not a printed value. Marks after values point to notes of the source that are not given here.
Key:
[1] = Water solubility, shake flask method in 0.1 M phosphate buffer pH 6.8; type: physicochemical; conditions: 37 °C, pH 6.8, aqueous buffer, thermodynamic from solid
How it was run: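 Excess solid added to 1 mL sodium phosphate buffer, pH 6.8. Two conditions: 90 min sonication at 37 °C, or 30 min sonication at 37 °C, 23 h shaking at 300 rpm, then 30 min sonication. Centrifuged 14000 rpm for 5 min, filtered (0.2 µm) at 37 °C and diluted in DMSO. Quantified by LC at maximum absorbance against standard curves; independent triplicates.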

[2] = Ferric reducing antioxidant power; conditions: chemical antioxidant capacity, n=3
How it was run: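 FRAP reagent made from acetate buffer, TPTZ in ethanol and FeCl3·6H2O in dilute HCl, mixed 10:1:1, with TPTZ and iron solutions fresh daily. Sample mixed with reagent 1:9, absorbance read at 593 nm after 4 min. Values expressed as Trolox equivalents by linear regression on a Trolox standard curve; α-tocopherol positive control.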

[3] = DPPH radical‐scavenging activity assay; conditions: result in words
How it was run: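 DPPH diluted to 200 µM in MeOH and mixed with an equal volume of test compound in MeOH at various concentrations. Incubated 30 min in the dark at 30 °C, absorbance read at 515 nm. % inhibition corrected for sample absorbance without DPPH. EC50 from fit to the linear part of the curve. Trolox reference; at least three independent experiments.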

Caco‐2 cells [4] = assay: Mitochondria activity; type: cell-based; conditions: Homo sapiens, Caco-2, 72 h, read-out: Caco‐2 IC50 MTT
How it was run: (§1)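 Cells kept in DMEM+glutamax with 1% NEAA, 1% P/S and 10% FBS at 37 °C, 10% CO2. Seeded 2×10^4 per well for 24 h, then exposed 72 h to test compound at various concentrations in serum-free medium, in triplicate. MTT (5 mg/mL in PBS) added for 2 h, formazan dissolved in DMSO, read at 570 nm. IC50 from % survival; doxorubicin control; MTT and SRB data pooled, mean ± SD, n≥6.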

Caco‐2 cells [5] = assay: Protein content; type: cell-based; conditions: Homo sapiens, Caco-2, 72 h, read-out: Caco‐2 IC50 SRB
How it was run: (§2)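 Seeded 2×10^4 cells per well for 24 h, then treated with or without test compound for three days, in triplicate. Fixed with 50% TCA for 1 h at 4 °C, washed and dried. Stained 30 min at 4 °C with 0.4% sulforhodamine B in 1% acetic acid, rinsed with 1% acetic acid. Dye redissolved in Tris buffer, absorbance read at 490 nm. Doxorubicin control; MTT and SRB data pooled, mean ± SD, n≥6.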

EA.hy926 cells [6] = assay: Mitochondria activity; type: cell-based; conditions: Homo sapiens, EA.hy 926, 72 h, read-out: EA.hy926 IC50 MTT
How it was run: as §1

EA.hy926 cells [7] = assay: Protein content; type: cell-based; conditions: Homo sapiens, EA.hy 926, 72 h, read-out: EA.hy926 IC50 SRB
How it was run: as §2

HT‐29 cells [8] = assay: Mitochondria activity; type: cell-based; conditions: Homo sapiens, HT-29, 72 h, read-out: HT‐29 IC50 MTT
How it was run: as §1

HT‐29 cells [9] = assay: Protein content; type: cell-based; conditions: Homo sapiens, HT-29, 72 h, read-out: HT‐29 IC50 SRB
How it was run: as §2

HepG2 cells [10] = assay: Mitochondria activity; type: cell-based; conditions: Homo sapiens, HepG2, 72 h, read-out: HepG2 IC50 MTT
How it was run: as §1

HepG2 cells [11] = assay: Protein content; type: cell-based; conditions: Homo sapiens, HepG2, 72 h, read-out: HepG2 IC50 SRB
How it was run: as §2

Caco‐2 cells [12] = assay: Intracellular ROS; type: cell-based, human; conditions: protein content normalization, mean±SD, n≥3
How it was run: (§3)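 Cells grown in DMEM+glutamax with 1% NEAA, 1% P/S and 10% FBS at 37 °C, 10% CO2. Seeded at 2×10^4 cells/well for 24 h, then confluent cells were exposed to test compound at 1 or 10 µM in serum-free medium, with NAC as control. Cells were washed, loaded with DCFH-DA for 30 min, then kept 1 h in phenol red-free DMEM. Fluorescence read at ex 485/em 535 nm, normalised to same-well SRB protein (490 nm) and given as % of untreated cells. Mean ± SD, n≥3; two-tailed t-test with unequal variances.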

EA.hy926 cells [13] = assay: Intracellular ROS; type: cell-based; conditions: Homo sapiens
How it was run: as §3

HT‐29 cells [14] = assay: Intracellular ROS; type: cell-based; conditions: Homo sapiens
How it was run: as §3

HepG2 cells [15] = assay: Intracellular ROS; type: cell-based; conditions: Homo sapiens
How it was run: as §3

- solubility at 90 min [1]: 12.4 ± 0.2 µM (≈ 3.45 µg/mL)
- solubility at 24 h [1]: 9.2 ± 0.1 µM (≈ 2.56 µg/mL)
- IC50 (Caco‐2 cells [4]): 6.9 ± 2.5 µM
- IC50 (Caco‐2 cells [5]): 7.3 ± 3.1 µM
- IC50 (HepG2 cells [10]): 8.3 ± 0.7 µM
- IC50 (HepG2 cells [11]): 10 ± 1.6 µM
- Intracellular ROS, percentage compared to the untreated control cells (ROS/SRB), Caco‐2, 1 μM (Caco‐2 cells [12]; 1 μM): 104.8±15.1%
- Intracellular ROS, percentage compared to the untreated control cells (ROS/SRB), Caco‐2, 10 μM (Caco‐2 cells [12]; 10 μM): 142.7±11.9^[b] %
Compound: O=C(/C=C(O)/C=C/c1cccnc1)/C=C/c1cccnc1 [compound 2, (1E,4Z,6E)‐5‐Hydroxy‐1,7‐di(pyridin‐3‐yl)hepta‐1,4,6‐trien‐3‐one]
- FRAP [2]: 0.03 Trolox equiv per μM
- DPPH radical‐scavenging activity [3]: no activity
- IC50 (EA.hy926 cells [6]): 7.9 ± 1.9 µM
- IC50 (EA.hy926 cells [7]): 11.2 ± 2.8 µM
- IC50 (HT‐29 cells [8]): 8.2 ± 0.8 µM
- IC50 (HT‐29 cells [9]): 6.1 ± 3.4 µM
- activity at 1 µM (EA.hy926 cells [13]; EA.hy 926, read-out: Intracellular ROS, percentage compared to the untreated control cells (ROS/SRB), EA.hy926, 1 μM): 112 ± 1.6%
- activity at 10 µM (EA.hy926 cells [13]; EA.hy 926, read-out: Intracellular ROS, percentage compared to the untreated control cells (ROS/SRB), EA.hy926, 10 μM): 116 ± 3.3%
- activity at 1 µM (HT‐29 cells [14]; HT-29, read-out: Intracellular ROS, percentage compared to the untreated control cells (ROS/SRB), HT‐29, 1 μM): 94 ± 4%
- activity at 10 µM (HT‐29 cells [14]; HT-29, read-out: Intracellular ROS, percentage compared to the untreated control cells (ROS/SRB), HT‐29, 10 μM): 127 ± 7.9%
- activity at 1 µM (HepG2 cells [15]; HepG2, read-out: Intracellular ROS, percentage compared to the untreated control cells (ROS/SRB), HepG2, 1 μM): 99 ± 4.6%
- activity at 10 µM (HepG2 cells [15]; HepG2, read-out: Intracellular ROS, percentage compared to the untreated control cells (ROS/SRB), HepG2, 10 μM): 90.4 ± 11.9%

— article PMC5974556 (ChemistryOpen, 2018)
